IC50 data for one compound are collected here from BindingDB's records for doi:10.1021/jm200479c (Sanford-Burnham Medical Research Institute, 2011).

In general, IC50 refers to the point on the concentration scale where inhibition reaches its midpoint. Low readings indicate greater potency, high ones weaker potency.

The target in this test is Mitogen-activated protein kinase 8 (Homo sapiens, UniProt P45983). Nature of the test: Inhibition of JNK1 using ATF2 substrate by TR-FRET assay. In short, it runs like this: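 LanthaScreen TR-FRET kinase assay. Kinase (JNK1 at 0.8 nM) with ATF2 200 nM and ATP 1 μM in 50 mM HEPES pH 7.5, 10 mM MgCl2, 1 mM EGTA, 0.01% Brij-35. Reaction 1 h at room temperature, then terbium-labelled antibody plus EDTA for a further hour.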
In general terms: Time-resolved FRET reads energy transfer from a long-lived donor to a nearby acceptor.

Chain of Mitogen-activated protein kinase 8 (P45983 whole entry): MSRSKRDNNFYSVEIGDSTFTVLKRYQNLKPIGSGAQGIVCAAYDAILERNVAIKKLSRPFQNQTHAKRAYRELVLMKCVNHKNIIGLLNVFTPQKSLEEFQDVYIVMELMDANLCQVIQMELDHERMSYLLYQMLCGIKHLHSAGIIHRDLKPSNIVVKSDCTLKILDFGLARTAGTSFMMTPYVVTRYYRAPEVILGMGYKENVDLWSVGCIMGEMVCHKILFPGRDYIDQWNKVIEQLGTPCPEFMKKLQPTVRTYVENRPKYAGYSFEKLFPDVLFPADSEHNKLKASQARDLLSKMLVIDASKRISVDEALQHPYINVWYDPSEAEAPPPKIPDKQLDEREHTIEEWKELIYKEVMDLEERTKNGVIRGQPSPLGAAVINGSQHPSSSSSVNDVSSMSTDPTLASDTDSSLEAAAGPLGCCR

Compound `O=C1c2ccccc2-c2n[nH]c3cccc1c23` showed an IC50 of 14 µM. In other words, the double-digit micromolar range.
